Assay results taken from ChEMBL document CHEMBL1124520, “New kelatorphan-related inhibitors of enkephalin metabolism: improved antinociceptive properties” (J Med Chem, 1989).

Tests used:
[1] = target: T1, Aminopeptidase N (Sus scrofa, UniProt P15145); assay: Inhibition of Aminopeptidase N activity in pig kidney with 10 nM [3H]Leu-enkephalin as substrate; assay type: tissue-based
T1 sequence (P15145 whole entry): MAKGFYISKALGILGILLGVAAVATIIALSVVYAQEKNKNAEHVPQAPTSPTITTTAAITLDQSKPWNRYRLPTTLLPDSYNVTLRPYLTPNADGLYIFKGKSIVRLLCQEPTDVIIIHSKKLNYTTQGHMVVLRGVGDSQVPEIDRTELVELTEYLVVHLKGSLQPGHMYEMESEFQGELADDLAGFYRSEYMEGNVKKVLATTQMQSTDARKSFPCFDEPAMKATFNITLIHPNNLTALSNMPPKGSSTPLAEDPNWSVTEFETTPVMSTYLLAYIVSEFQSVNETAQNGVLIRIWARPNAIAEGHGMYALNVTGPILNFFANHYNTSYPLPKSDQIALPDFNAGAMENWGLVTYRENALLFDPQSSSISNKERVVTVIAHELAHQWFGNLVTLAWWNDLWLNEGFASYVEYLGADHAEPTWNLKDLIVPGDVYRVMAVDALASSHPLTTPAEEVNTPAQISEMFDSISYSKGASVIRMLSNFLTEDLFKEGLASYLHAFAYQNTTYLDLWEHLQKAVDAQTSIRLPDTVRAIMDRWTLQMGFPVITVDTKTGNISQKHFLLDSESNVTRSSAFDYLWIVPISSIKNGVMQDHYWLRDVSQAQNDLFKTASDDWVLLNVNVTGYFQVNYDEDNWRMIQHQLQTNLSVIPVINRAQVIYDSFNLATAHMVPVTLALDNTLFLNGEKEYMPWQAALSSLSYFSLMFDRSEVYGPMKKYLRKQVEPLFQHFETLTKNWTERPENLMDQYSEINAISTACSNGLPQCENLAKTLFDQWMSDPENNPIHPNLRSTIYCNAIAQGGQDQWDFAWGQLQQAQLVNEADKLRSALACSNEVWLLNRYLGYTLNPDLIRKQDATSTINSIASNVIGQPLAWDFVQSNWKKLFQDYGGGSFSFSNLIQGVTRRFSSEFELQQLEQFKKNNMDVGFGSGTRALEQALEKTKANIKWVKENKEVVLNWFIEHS
Method in brief: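 Commercial aminopeptidase N, used unpurified. Enzyme preincubated 15 min at 25 °C with or without rising inhibitor concentrations in 50 mM Tris-HCl. [3H]Leu-enkephalin (Km 50 μM) added to 10 nM final. Stopped after 30 min with HCl; tritiated metabolites separated on polystyrene beads. IC50 from log-probit of five concentrations, mean ± SEM of three independent experiments.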

[2] = system: Mus musculus; assay: Analgesic effect when injected intracerebroventricularly at 50 (microg); assay type: functional
Method in brief: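 Male Swiss mice (23–25 g), icv dose of 50 μg in 10 μL saline, n = 10 per group. Hot plate at 55 ± 0.5 °C; jump latency read 15 min after injection, cutoff 240 s. Compared with vehicle controls by ANOVA and Bonferroni test. % analgesia = (experimental − control latency)/(240 s − control latency).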

[3] = target: T2, Neprilysin (Oryctolagus cuniculus, UniProt P08049); assay: Inhibition of neutral endopeptidase activity in rabbit kidney with 20 nM [3H]D-Ala2-Leu-enkephalin as substrate
T2 sequence (P08049 whole entry): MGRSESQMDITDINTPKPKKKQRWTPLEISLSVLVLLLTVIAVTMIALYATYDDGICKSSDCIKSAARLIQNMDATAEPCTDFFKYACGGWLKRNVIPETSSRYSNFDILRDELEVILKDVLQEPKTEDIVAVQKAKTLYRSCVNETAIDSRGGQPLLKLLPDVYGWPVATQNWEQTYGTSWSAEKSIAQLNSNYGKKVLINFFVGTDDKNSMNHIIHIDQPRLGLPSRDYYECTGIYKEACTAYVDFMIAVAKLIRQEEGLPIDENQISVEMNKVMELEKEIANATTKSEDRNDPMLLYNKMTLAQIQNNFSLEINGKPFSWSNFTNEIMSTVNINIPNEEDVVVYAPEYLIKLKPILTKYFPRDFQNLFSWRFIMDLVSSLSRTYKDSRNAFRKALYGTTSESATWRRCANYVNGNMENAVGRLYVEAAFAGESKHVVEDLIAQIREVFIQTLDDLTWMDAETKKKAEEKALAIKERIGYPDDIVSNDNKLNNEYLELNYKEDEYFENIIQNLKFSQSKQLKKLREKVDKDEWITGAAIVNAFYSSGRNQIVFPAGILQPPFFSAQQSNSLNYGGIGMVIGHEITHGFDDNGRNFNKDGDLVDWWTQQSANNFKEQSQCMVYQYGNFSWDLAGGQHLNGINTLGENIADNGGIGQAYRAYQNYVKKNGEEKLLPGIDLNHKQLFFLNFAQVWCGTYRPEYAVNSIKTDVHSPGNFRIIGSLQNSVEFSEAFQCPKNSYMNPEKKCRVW
Method in brief: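 NEP purified to homogeneity from rabbit kidney, 1 pmol/100 μL final, preincubated 15 min at 25 °C in 50 mM Tris-HCl with or without inhibitor. [3H]-D-Ala2-Leu-enkephalin (Km 30 μM) added at 20 nM final. Reaction stopped at 30 min with 0.5 M HCl; products separated on polystyrene beads. IC50 from log-probit of five concentrations, mean ± SEM of three experiments.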

[4] = Inhibition of dipeptidyl amino peptidase activity in rat brain with 10 nM [3H]Leu-enkephalin as substrate; assay type: tissue-based
Method in brief: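 Membrane-bound dipeptidylaminopeptidase purified from rat brain. Preincubated 15 min at 25 °C in 50 mM Tris-HCl with or without inhibitor. […] IC50 by log-probit over five inhibitor concentrations; mean ± SEM, three independent experiments.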

Row | SMILES | IC50 [1] [nM] | IC50 [3] [nM] | IC50 [4] [nM] | Analgesia [2] [%] | Latency time [2] [s]
1 | CC(CNC(=O)C(CC(=O)NO)Cc1ccccc1)C(=O)O (configuration not stated) | 360 | 2.3 | 23 | 46.6 | 162.3
2 | O=C(CC(Cc1ccccc1)C(=O)NC(Cc1ccccc1)C(=O)O)NO (configuration not stated) | 130 |  |  |  | 
3 | CN(C(=O)C(CC(=O)NO)Cc1ccccc1)C(Cc1ccccc1)C(=O)O (configuration not stated) | 120 | 150 | 2.3 |  | 
4 | O=C(O)C[C@H](Cc1ccccc1)NC(=O)[C@H](CC(=O)NO)Cc1ccccc1 | 1430 | 7.6 | 28.5 |  | 
5 | CC(NC(=O)C(CC(=O)NO)Cc1ccccc1)C(C)C(=O)O (stereo in doubt; 11A) |  | 26.5 | 10.5 |  | 
6 | O=C(O)CCNC(=O)C(CC(=O)NO)Cc1ccccc1 (configuration not stated) | 670 | 2.4 | 36 | 21.5 | 125.3
7 | O=C(O)CCCNC(=O)C(CC(=O)NO)Cc1ccccc1 (configuration not stated) | 1500 | 27.5 | 150 |  | 
8 | O=C(CC(Cc1ccccc1)C(=O)NCC(Cc1ccccc1)C(=O)O)NO (configuration not stated) | 71.5 | 1.8 | 2.5 | 39.4 | 151.8
9 | O=C(O)C[C@H](NC(=O)[C@@H](CC(=O)NO)Cc1ccccc1)c1ccccc1 (racemic) | 32.5 | 2.9 | 2.6 | 62.1 | 184.8
10 | C[C@H](NC(=O)[C@@H](CC(=O)NO)Cc1ccccc1)C(=O)O [KELATORPHAN] |  |  |  | 50 | 167.2

Second part, led by results:

Row | IC50 [1] [nM] | IC50 [3] [nM] | IC50 [4] [nM] | SMILES | Analgesia [2] [%] | Latency time [2] [s]
11 |  | 13 | 17.5 | CC(NC(=O)C(CC(=O)NO)Cc1ccccc1)C(C)C(=O)O (stereo in doubt; 11B) |  | 
12 | 350 | 1.7 | 0.9 | CC(CC(=O)O)NC(=O)C(CC(=O)NO)Cc1ccccc1 (stereo in doubt; C) |  | 
13 | 500 | 51.5 | 250 | O=C(O)CCCCNC(=O)C(CC(=O)NO)Cc1ccccc1 (configuration not stated) |  | 
14 | 400 | 3 | 7.2 | O=C(O)C[C@H](NC(=O)[C@H](CC(=O)NO)Cc1ccccc1)c1ccccc1 |  | 
15 | 2000 |  | 21 | O=C(O)CNC(=O)C(CC(=O)NO)Cc1ccccc1 (configuration not stated) |  | 
16 | 22.5 | 3 | 0.46 | O=C(O)C[C@H](Cc1ccccc1)NC(=O)[C@@H](CC(=O)NO)Cc1ccccc1 (racemic) | 68.2 | 193.7
17 | 445 | 2 | 10 | CC(CC(=O)O)NC(=O)C(CC(=O)NO)Cc1ccccc1 (stereo in doubt; 6) | 20.5 | 124
